Legend:
[1] = Genotoxicity in human HepG2 cells assessed as induction of DNA strand breaks at 1 mM measured after 2 hrs by alkali comet assay; details: hepg2, 1000 µM
[2] = Genotoxicity in human HepG2 cells assessed as induction of alkali labile sites at 1 mM measured after 2 hrs by alkali comet assay; details: hepg2, 1000 µM
[3] = Aqueous solubility of the compound; assay type: physicochemical; details: buffer
[4] = Cytotoxicity against human HepG2 cells assessed as reduction in cell viability measured after 72 hrs by MTT assay; assay type: cell-based
Summary of the method: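 HepG2 in MEM with 10% FBS, 5×10³ cells/well; 24 h attachment, then serial dilutions (DMSO <0.5% final) for 72 h at 37 °C, wells checked for precipitate. MTT 0.5 mg/mL for 2 h, formazan in DMSO, A570 with 630 nm reference. Viability versus untreated; doxorubicin positive control; CC50 from dose-response curve, triplicates, mean of three independent experiments.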

[5] = Selectivity index, ratio of CC50 for cytotoxicity against human HepG2 cells to EC50 for antiplasmodial activity against multidrug-resistant Plasmodium falciparum K1 infected in human erythrocytes; assay type: toxicity, cell-based; details: read-out: Ratio CC50/EC50
[6] = test system: Plasmodium falciparum; assay: Antiplasmodial activity against multidrug-resistant Plasmodium falciparum K1 infected in human erythrocytes assessed as reduction in parasite growth incubated for 72 hrs by SYBR green I fluorescence based assay; assay type: functional, organism-based; details: K1, Erythrocyte

| Structure (SMILES) | Activity [1] | Activity [2] | solubility [3] | CC50 at 72 h [4] | selectivity ratio [5] | EC50 [6] |
| --- | --- | --- | --- | --- | --- | --- |
| COS(C)(=O)=O [METHANESULFONIC ACID METHYL ESTER] | Toxic | Toxic | – | – | – | – |
| COc1ccccc1Sc1nc2ccccc2nc1C(Cl)(Cl)Cl | – | – | Soluble | 42.6 µM | 56.8 | 740 nM |
| Fc1ccc(Sc2nc3ccccc3nc2C(Cl)(Cl)Cl)cc1 | – | – | Soluble | 30.8 µM | 85.6 | 360 nM |
| FC(F)(F)Oc1ccc(Sc2nc3ccccc3nc2C(Cl)(Cl)Cl)cc1 | – | – | Soluble | 21 µM | 58.3 | 360 nM |
| Clc1cccc(Sc2nc3ccccc3nc2C(Cl)(Cl)Cl)c1Cl | – | – | Soluble | 34.6 µM | 112 | 310 nM |
| ClC(Cl)(Cl)c1nc2ccccc2nc1Sc1ccc(Br)cc1 | – | – | Soluble | 42.2 µM | 93 | 460 nM |
| Cc1ccc(Sc2nc3ccccc3nc2C(Cl)(Cl)Cl)cc1 | – | – | Soluble | 69.7 µM | 46.5 | 1500 nM |
| c1ccc(Sc2cnc3ccccc3n2)cc1 | – | – | – | > 50 µM | – | > 50000 nM |
| Clc1ccc(Sc2nc3ccccc3nc2C(Cl)(Cl)Cl)c(Cl)c1 | – | – | Soluble | > 31.2 µM | > 34.7 | 900 nM |
| CCN(CC)CCCC(C)Nc1ccnc2cc(Cl)ccc12 (stereo unspecified) [CHLOROQUINE] | – | – | – | – | – | 800 nM |
| FC(F)(F)c1ccc(Sc2nc3ccccc3nc2C(Cl)(Cl)Cl)cc1 | – | – | Soluble | 29.9 µM | 59.8 | 500 nM |
| Fc1cccc(Sc2nc3ccccc3nc2C(Cl)(Cl)Cl)c1 | – | – | Soluble | 35.9 µM | 116 | 310 nM |

From ChEMBL document CHEMBL4828728, “Antiplasmodial 2-thiophenoxy-3-trichloromethyl quinoxalines target the apicoplast of Plasmodium falciparum” (Eur J Med Chem, 2021)
